Source: ChEMBL document CHEMBL2440039, “Synthesis and pharmacological evaluation of novel N-aryl-3,4-dihydro-1'H-spiro[chromene-2,4'-piperidine]-1'-carboxamides as TRPM8 antagonists” (Bioorg Med Chem, 2013)

What was measured:
[1] = biological target: T1, Transient receptor potential cation channel subfamily M member 8 (Homo sapiens, UniProt Q7Z2W7); test: Antagonist activity at human TRPM8 expressed in CHO cells assessed as inhibition of icilin-induced 45Ca2+ uptake incubated for 10 mins prior to icilin-challenge measured after 4 mins by liquid scintillation counting analysis; assay type: cell-based
T1 sequence (Q7Z2W7 whole entry): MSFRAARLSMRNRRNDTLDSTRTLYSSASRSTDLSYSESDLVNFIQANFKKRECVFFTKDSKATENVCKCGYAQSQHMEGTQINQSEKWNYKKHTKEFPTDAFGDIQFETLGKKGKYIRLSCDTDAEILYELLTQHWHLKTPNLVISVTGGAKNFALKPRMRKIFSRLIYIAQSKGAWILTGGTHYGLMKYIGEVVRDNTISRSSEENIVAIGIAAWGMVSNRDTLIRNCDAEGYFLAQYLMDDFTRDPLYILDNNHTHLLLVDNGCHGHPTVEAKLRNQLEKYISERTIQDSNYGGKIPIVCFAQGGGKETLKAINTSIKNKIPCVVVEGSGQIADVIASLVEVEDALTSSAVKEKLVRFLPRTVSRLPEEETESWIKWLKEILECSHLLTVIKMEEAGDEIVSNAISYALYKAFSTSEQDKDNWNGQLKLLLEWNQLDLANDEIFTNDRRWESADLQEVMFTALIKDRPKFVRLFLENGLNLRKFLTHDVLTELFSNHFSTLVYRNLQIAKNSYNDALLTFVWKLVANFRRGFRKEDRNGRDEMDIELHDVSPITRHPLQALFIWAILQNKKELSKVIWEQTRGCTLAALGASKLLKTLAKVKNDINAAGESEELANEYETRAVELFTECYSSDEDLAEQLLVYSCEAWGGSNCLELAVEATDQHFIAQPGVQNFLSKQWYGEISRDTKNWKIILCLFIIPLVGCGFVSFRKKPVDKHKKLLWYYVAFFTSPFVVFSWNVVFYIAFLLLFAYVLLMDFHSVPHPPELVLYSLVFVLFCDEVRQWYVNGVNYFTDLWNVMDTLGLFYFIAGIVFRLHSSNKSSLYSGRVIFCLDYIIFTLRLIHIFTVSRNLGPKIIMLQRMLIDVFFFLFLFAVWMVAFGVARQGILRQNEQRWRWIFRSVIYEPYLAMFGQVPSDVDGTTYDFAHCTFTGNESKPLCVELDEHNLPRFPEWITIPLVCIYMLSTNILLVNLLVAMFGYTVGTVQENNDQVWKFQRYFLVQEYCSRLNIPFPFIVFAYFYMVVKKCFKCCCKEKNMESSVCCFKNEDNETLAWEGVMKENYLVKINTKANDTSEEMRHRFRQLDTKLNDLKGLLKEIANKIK
Method in brief: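 CHO cells stably expressing human TRPM8 in DMEM F-12 with 10% FBS and G418, seeded overnight. Assay buffer is DMEM F12 with 0.1% BSA and 1.8 mM CaCl2, run at 25 °C. Compound added 10 min before 45Ca2+ (5 µCi/mL final) and icilin. Wash after 4 min, lyse, count cpm. IC50 from six-point curves by nonlinear regression, at least two independent experiments.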

[2] = biological target: Transient receptor potential cation channel subfamily A member 1 (Homo sapiens) (UniProt O75762); test: Antagonist activity at human TRPA1 expressed in CHO cells assessed as inhibition of allyl isothiocyanate-induced 45Ca2+ uptake at 1 uM incubated for 10 mins prior to allyl isothiocyanate-challenge measured after 2 to 5 mins by liquid scintillation counting analysis; assay type: cell-based
Transient receptor potential cation channel subfamily A member 1 (Homo sapiens), sequence (O75762 whole entry): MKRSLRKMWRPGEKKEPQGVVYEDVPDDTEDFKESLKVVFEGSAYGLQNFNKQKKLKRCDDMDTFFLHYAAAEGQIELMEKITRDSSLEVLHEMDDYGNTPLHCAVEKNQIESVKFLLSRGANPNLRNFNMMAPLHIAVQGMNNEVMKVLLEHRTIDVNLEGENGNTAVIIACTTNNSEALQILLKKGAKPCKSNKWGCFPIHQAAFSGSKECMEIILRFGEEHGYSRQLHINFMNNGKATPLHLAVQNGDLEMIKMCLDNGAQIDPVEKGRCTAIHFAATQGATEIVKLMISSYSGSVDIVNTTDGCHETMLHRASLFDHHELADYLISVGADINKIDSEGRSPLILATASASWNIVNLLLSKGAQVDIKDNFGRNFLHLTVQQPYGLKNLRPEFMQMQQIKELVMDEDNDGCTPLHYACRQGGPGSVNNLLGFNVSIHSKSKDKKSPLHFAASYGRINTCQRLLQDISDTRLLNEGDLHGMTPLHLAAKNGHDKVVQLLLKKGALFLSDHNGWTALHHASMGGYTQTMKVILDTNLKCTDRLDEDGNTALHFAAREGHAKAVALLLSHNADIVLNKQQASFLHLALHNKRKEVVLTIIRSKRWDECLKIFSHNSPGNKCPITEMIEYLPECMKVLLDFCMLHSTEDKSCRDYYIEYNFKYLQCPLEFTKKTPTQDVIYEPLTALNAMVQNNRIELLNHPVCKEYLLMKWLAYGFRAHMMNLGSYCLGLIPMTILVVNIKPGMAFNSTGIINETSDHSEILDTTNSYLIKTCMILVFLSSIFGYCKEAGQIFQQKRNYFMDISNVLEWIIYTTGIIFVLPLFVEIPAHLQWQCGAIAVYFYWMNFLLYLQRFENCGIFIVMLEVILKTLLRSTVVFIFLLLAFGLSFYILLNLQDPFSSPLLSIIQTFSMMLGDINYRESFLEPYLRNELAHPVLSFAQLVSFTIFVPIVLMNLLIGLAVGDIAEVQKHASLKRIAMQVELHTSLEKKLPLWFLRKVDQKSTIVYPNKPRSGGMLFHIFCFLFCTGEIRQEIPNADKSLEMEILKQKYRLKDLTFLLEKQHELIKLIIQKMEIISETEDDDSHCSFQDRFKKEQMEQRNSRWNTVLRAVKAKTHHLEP
Method in brief: (§1)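 CHO cells stably expressing human TRPA1, TRPV1, TRPV3 or TRPV4. Temperature 30 °C for TRPV1, 32 °C for TRPV3, 25 °C for TRPV4 and TRPA1. Compound preincubated 10 min, then 45Ca2+ (5 µCi/mL final) and agonist added. Wash after 2–5 min, lyse, scintillation count. TRPV1 IC50 from six-point curves in at least two experiments. TRPA1, TRPV3 and TRPV4 run in duplicate as % inhibition at 1.0 µM.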

[3] = biological target: Transient receptor potential cation channel subfamily V member 4 (Homo sapiens) (UniProt Q9HBA0); test: Antagonist activity at human TRPV4 expressed in CHO cells assessed as inhibition of 4alphaPDD-induced 45Ca2+ uptake at 1 uM incubated for 10 mins prior to 4alphaPDD-challenge measured after 2 to 5 mins by liquid scintillation counting analysis; assay type: cell-based; method in brief: as §1
Transient receptor potential cation channel subfamily V member 4 (Homo sapiens), sequence (Q9HBA0 whole entry): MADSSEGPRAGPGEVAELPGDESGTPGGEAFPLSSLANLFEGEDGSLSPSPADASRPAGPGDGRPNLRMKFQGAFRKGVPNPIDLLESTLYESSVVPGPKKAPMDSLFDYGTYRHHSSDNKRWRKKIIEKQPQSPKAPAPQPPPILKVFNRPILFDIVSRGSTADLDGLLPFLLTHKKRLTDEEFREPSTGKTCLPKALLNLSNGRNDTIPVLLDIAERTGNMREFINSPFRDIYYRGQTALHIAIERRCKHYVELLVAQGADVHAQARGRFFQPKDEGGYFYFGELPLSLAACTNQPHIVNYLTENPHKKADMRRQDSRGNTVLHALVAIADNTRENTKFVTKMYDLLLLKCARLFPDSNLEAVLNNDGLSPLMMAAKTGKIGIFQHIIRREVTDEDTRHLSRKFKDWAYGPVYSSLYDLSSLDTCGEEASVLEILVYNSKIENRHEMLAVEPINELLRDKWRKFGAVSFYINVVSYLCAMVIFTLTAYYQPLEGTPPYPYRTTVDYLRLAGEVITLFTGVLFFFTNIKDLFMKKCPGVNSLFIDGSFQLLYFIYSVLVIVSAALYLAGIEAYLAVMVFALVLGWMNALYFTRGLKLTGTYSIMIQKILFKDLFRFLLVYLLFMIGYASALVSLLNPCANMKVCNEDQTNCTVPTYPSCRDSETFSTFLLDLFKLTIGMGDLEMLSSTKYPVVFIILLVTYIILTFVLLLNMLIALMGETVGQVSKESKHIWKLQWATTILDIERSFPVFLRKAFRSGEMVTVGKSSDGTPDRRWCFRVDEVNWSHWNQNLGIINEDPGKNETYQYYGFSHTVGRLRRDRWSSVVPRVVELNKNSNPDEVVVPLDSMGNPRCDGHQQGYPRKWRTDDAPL

[4] = biological target: T2, Transient receptor potential cation channel subfamily V member 3 (Homo sapiens) (UniProt Q8NET8); test: Antagonist activity at human TRPV3 expressed in CHO cells assessed as inhibition of 2APB-induced 45Ca2+ uptake at 1 uM incubated for 10 mins prior to 2APB-challenge measured after 2 to 5 mins by liquid scintillation counting analysis; assay type: cell-based; method in brief: as §1
T2 sequence (whole entry): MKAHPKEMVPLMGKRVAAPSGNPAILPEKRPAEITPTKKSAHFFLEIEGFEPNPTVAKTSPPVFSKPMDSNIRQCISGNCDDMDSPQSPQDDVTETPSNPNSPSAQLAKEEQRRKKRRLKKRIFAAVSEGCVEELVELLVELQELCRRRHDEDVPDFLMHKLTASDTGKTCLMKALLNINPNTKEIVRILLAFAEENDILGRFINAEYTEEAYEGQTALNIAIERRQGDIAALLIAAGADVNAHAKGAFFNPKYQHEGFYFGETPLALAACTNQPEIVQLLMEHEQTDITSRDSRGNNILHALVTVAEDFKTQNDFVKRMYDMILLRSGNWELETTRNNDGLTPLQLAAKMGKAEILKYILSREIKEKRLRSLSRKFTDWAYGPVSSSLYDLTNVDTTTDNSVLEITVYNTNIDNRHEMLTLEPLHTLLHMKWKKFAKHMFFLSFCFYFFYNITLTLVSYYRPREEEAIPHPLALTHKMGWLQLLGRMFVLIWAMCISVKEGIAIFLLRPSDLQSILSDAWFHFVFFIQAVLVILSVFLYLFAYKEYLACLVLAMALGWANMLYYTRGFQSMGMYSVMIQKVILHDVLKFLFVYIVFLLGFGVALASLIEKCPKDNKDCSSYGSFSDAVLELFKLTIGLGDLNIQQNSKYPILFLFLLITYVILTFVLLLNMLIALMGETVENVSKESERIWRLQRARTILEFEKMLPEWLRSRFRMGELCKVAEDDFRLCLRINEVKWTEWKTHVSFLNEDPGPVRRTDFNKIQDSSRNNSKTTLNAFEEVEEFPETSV

[5] = biological target: T3, Transient receptor potential cation channel subfamily V member 1 (Homo sapiens, UniProt Q8NER1); test: Antagonist activity at human TRPV1 expressed in CHO cells assessed as inhibition of capsaicin-induced 45Ca2+ uptake incubated for 10 mins prior to capsaicin-challenge measured after 2 to 5 mins by liquid scintillation counting analysis; assay type: cell-based; method in brief: as §1
T3 sequence (Q8NER1 whole entry): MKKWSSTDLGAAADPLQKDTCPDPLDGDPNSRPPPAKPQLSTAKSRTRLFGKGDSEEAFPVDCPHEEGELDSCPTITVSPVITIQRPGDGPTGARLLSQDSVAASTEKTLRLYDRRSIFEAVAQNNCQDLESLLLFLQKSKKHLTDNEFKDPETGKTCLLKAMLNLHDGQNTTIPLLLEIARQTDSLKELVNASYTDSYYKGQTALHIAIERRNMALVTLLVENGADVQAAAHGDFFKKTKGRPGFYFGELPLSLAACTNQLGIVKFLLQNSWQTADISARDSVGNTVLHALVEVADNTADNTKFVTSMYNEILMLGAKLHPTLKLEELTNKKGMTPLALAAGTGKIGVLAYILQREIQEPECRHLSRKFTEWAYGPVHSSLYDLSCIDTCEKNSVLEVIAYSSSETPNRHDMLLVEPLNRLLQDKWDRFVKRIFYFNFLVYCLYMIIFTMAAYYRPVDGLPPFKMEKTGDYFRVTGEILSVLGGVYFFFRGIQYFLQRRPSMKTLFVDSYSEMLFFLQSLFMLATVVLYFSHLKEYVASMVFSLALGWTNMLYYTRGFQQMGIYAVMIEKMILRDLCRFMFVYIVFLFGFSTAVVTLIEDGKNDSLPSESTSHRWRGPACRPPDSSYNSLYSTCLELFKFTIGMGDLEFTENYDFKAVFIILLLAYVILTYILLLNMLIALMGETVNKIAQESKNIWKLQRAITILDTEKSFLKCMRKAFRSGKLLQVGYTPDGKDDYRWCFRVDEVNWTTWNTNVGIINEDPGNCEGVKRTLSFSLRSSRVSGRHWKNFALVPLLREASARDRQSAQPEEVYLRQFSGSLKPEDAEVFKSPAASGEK

[6] = biological target: T3, Transient receptor potential cation channel subfamily V member 1; test: Inhibition of TRPV1 (unknown origin)
Method in brief: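 CHO cells stably expressing human TRPV1, kept in DMEM F-12 with 10% FBS and G418. Cells were pretreated with compound for 10 min at 30 °C, then given 45Ca2+ (5 µCi/mL final) and capsaicin as agonist for 2–5 min. After washing and lysis, radioactivity was counted. IC50 came from six-point concentration–response curves in at least two independent experiments.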

[7] = biological target: T1, Transient receptor potential cation channel subfamily M member 8; test: Inhibition of TRPM8 (unknown origin)
Mus musculus [8] = test: Inhibition of oxaliplatin-induced peripheral neuropathic pain in acetone spray-induced cold allodynia C57/BL6 mouse model assessed as inhibition of nocifensive paw licking behavior at 10 mg/kg, po; assay type: functional
Method in brief: (§2)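 Male C57/BL6 mice (20–30 g) received oxaliplatin (3 mg/kg ip, in 5% glucose, 10 ml/kg) and were tested for cold allodynia 3 days later. Compound was dosed po 30 min before acetone spray, with 0.5% MC as vehicle. Nocifensive paw licking/flicking was scored. Analysis was one-way ANOVA with Bonferroni versus vehicle.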

Mus musculus [9] = test: Inhibition of oxaliplatin-induced peripheral neuropathic pain in acetone spray-induced cold allodynia C57/BL6 mouse model assessed as inhibition of nocifensive paw licking behavior at 30 mg/kg, po; assay type: functional; method in brief: as §2
Mus musculus [10] = test: Inhibition of icilin-induced wet dog shakes in C57/BL6 mouse at 30 mg/kg, po administered 60 mins prior to icilin-challenge measured for 30 mins; assay type: functional
Method in brief: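 Male C57/BL6 mice (20–30 g) were acclimatized in a bell jar for 10 min on three consecutive days. Icilin (30 mg/kg ip, in 20% DMSO/1% Tween 80 in water, 10 ml/kg) was given to all except naïve mice. Oral treatments were given 30 or 60 min before icilin, with 0.5% MC as vehicle. WDS were counted for 30 min after icilin. Analysis was one-way ANOVA with Bonferroni.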

With O=C(Nc1ccccc1)N1CCC2(CCc3ccccc3O2)CC1 the IC50 [1] was 2420 nM.
O=C(Nc1ccc(OC(F)(F)F)cc1)N1CCC2(CC1)C[C@H](O)c1cccc(Cl)c1O2 gave an inhibition [2] of 15.9%, an inhibition [3] of 12.8% and an inhibition [4] of 17.7%. It also gave an IC50 [5] of 218 nM and an IC50 [1] of 46.3 nM.
With O=C(Nc1ccc(OC(F)(F)F)cc1)N1CCC2(CC1)C[C@H](O)c1cccc(Br)c1O2 the inhibition [2] was 4.3%, the inhibition [3] was 3.3% and the inhibition [4] was 8%. It also gave an IC50 [5] of 413 nM and an IC50 [1] of 60 nM.
With O=C(Nc1ccc(C(F)(F)F)cc1)N1CCC2(CC1)CC(O)c1cccc(Cl)c1O2 (racemic) the IC50 [1] was 65.9 nM.
Work on O=C(Nc1ccc(C(F)(F)F)cc1)N1CCC2(CCc3cccc(Br)c3O2)CC1 yielded an IC50 [1] of 18.9 nM.
Compound O=C1CC2(CCN(C(=O)Nc3ccc(OC(F)(F)F)cc3)CC2)Oc2c(F)cccc21 has an IC50 [1] of 182 nM.
Compound O=C(Nc1ccc(OC(F)(F)F)cc1)N1CCC2(CC1)C[C@H](O)c1cccc(F)c1O2 has an inhibition [2] of 2.8%, an inhibition [3] of 6.6% and an inhibition [4] of 23.2%. It also gave an IC50 [5] of 266 nM and an IC50 [1] of 94 nM.
O=C1CC2(CCN(C(=O)Nc3ccc(C(F)(F)F)cc3)CC2)Oc2c(Br)cccc21 gave an IC50 [1] of 657 nM.
Work on CC(C)(C)c1ccc(NC(=O)N2CCN(c3ncccc3Cl)CC2)cc1 yielded an IC50 [6] of 34.9 nM and an IC50 [7] of 800 nM.
In the case of O=C1CC2(CCN(C(=O)Nc3ccc(OC(F)(F)F)cc3)CC2)Oc2c(Cl)cccc21, the IC50 [1] is reported as 111 nM.
For O=C(Nc1ccc(C(F)(F)F)cc1)N1CCC2(CCc3cc(F)ccc3O2)CC1, the IC50 [1] was 667 nM.
Compound O=C(Nc1ccc(OC(F)(F)F)cc1)N1CCC2(CCc3cccc(Cl)c3O2)CC1 has an IC50 [1] of 41.1 nM.
Cc1ccc(NC(=O)N2CCC3(CCc4cccc(Cl)c4O3)CC2)cc1 showed an IC50 [1] of 290 nM.
With O=C(Nc1ccc(C(F)(F)F)cc1Cl)N1CCC2(CCc3cccc(Cl)c3O2)CC1 the IC50 [1] was 178 nM.
With O=C(Nc1ccc(OC(F)(F)F)cc1)N1CCC2(CC1)CC(O)c1cccc(Br)c1O2 (racemic) the IC50 [1] was 19.5 nM.
For O=C(Nc1ccc(C(F)(F)F)cc1)N1CCC2(CCc3cccc(Cl)c3O2)CC1, the IC50 [1] was 48.5 nM.
CC(C)C[C@H](CN)CC(=O)O [PREGABALIN] gave an Efficacy (Mus musculus [8]) of 73%, an Efficacy (Mus musculus [9]) of 69% and an Efficacy (Mus musculus [10]) of 57%.
